Activity calls are given as the source filed them. The calls are words filed in the database; no cut-off is given here.

Experiment [1] deals with T1, Arginase (Leishmania amazonensis, UniProt O96394). In words: Inhibition of recombinant Leishmania amazonensis arginase expressed in Escherichia coli assessed as reduction in urea production using L-arginine as substrate by Berthelot colorimetric method relative to control. The gist of the method:
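Arginase overexpressed in E. coli and purified. Urea formed was measured colorimetrically by the Berthelot method. IC50 given as mean ± SEM.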

Experiment [2] has as its target Arginase (Leishmania amazonensis) (UniProt O96394). In words: Inhibition of recombinant Leishmania amazonensis arginase expressed in Escherichia coli assessed as reduction in urea production at 100 uM using L-arginine as substrate by Berthelot colorimetric method relative to control.
Experiment [3] relates to Leishmania amazonensis. Description: Antileishmanial activity against Leishmania amazonensis MHOM/BR/1973/M2269 promastigotes assessed as inhibition of parasite growth incubated for 72 hrs by MTT assay. In kind it is functional, organism-based. The settings on record: MHOM/BR/1973/M2269, 72 h. In short, it runs like this: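 MHOM/BR/1973/M2269 promastigotes grown to stationary phase in M199 with 10% FBS, 5 ppm hemin, streptomycin and penicillin; 5.0 × 10^5 cells exposed 72 h to compounds at 100 µM to 0.78 µM (amphotericin B control, 10 µM downward). Formazan dissolved in DMSO and read at 570 nm. EC50 from a normalized variable-slope sigmoidal fit; mean ± SEM.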
(Formazan colour is commonly taken as a measure of viable cells.)

Experiment [4] addresses T1, Arginase. Description: Competitive inhibition of recombinant Leishmania amazonensis arginase expressed in Escherichia coli assessed as reduction in urea production by measuring dissociation constant for enzyme-inhibitor complex using L-arginine as substrate by Berthelot colorimetric method based Dixon/Cornish-Bowden plot analysis relative to control. The gist of the method:
(§1)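 Urea read by the Berthelot method. Ki and Kis taken from Dixon and Cornish-Bowden plots; Cornish-Bowden slopes compared statistically. Points are means of three independent experiments run in duplicate; constants given as mean ± SEM.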

Experiment [5] concerns the target Arginase (Leishmania amazonensis) (UniProt O96394). Description: Mixed type inhibition of recombinant Leishmania amazonensis arginase expressed in Escherichia coli assessed as reduction in urea production by measuring dissociation constant for enzyme-substrate-inhibitor complex using L-arginine as substrate by Berthelot colorimetric method based Dixon/Cornish-Bowden plot analysis relative to control. In short, it runs like this:
as §1

For experiment [6], the system named is Leishmania amazonensis. Description: Antileishmanial activity against Leishmania amazonensis MHOM/BR/1973/M2269 promastigotes assessed as inhibition of parasite growth at 100 uM incubated for 72 hrs by MTT assay. In kind it is functional, organism-based. The gist of the method:
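Single-concentration screen at 100 µM. Stationary-phase MHOM/BR/1973/M2269 promastigotes in supplemented M199, 5.0 × 10^5 cells, exposed 72 h. Formazan dissolved in DMSO and read at 570 nm.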

The target in experiment [7] is Arginase (Leishmania amazonensis) (UniProt O96394). Description: Ratio of Ki to Kis for inhibition of recombinant Leishmania amazonensis arginase expressed in Escherichia coli assessed as reduction in urea production using L-arginine as substrate by Berthelot colorimetric method based Dixon/Cornish-Bowden plot analysis relative to control.

One may read the IC50 as the concentration that gives 50% inhibition. For orientation: inhibition means the drop in the measured response relative to a control, in per cent. Consider `CC(=O)Nc1ccccc1C(F)(F)C(=O)Nc1ccc(Cl)cc1`, for which, in experiment [1], the half-inhibitory concentration (IC50) result is recorded as “Not Active”. For the same compound, the inhibition entry in experiment [2] is “inactive”.

For `CC(=O)Nc1ccccc1C(F)(F)C(=O)Nc1ccccc1`, the 50% inhibitory concentration (IC50) entry in experiment [1] was “Not Active”. Also, in experiment [2], the inhibition entry was “inactive”.

Usually EC50 stands for the concentration at which the effect is half-maximal. Consider `C[C@@H]1[C@H](O)[C@@H](C)/C=C/C=C/C=C/C=C/C=C/C=C/C=C/[C@H](O[C@@H]2O[C@H](C)[C@@H](O)[C@H](N)[C@@H]2O)C[C@@H]2O[C@](O)(C[C@@H](O)C[C@@H](O)[C@H](O)CC[C@@H](O)C[C@@H](O)CC(=O)O[C@H]1C)C[C@H](O)[C@H]2C(=O)O` [AMPHOTERICIN B], for which the 50% inhibitory concentration (IC50) entry in experiment [1] is “Not Active”. Also, the EC50 in experiment [3] is 0.33 µM.

By Ki is commonly meant the equilibrium dissociation constant of an inhibitor or competing ligand from its target. For the compound `CC(=O)Nc1ccccc1C(F)(F)C(=O)NNc1ccc(C(F)(F)F)cc1`, the inhibition constant (Ki) in experiment [4] was determined as 26 µM. Moreover, the IC50 in experiment [1] (read-out: IC50) was 38 µM. For the same compound, the inhibition in experiment [2] was over 70%. Moreover, in experiment [5], the Kis turned out to be 11 µM. Moreover, in experiment [3], the concentration giving a half-maximal response (EC50) is over 100 µM.

As for `CC(=O)Nc1ccccc1C(F)(F)C(=O)NNc1ccccn1`, the concentration for half-maximal inhibition (IC50) in experiment [1] (read-out: IC50) is over 100 µM. Also, the inhibition in experiment [2] is 8%. In experiment [3], the EC50 is over 100 µM.

For the compound `CC(=O)Nc1ccc(C)cc1C(F)(F)C(=O)NC(C)C`, the IC50 result in experiment [1] is “Not Active”. In addition, in experiment [2], the inhibition entry is “inactive”.

For the compound `CC(=O)Nc1ccccc1C(F)(F)C(=O)NNc1ccccc1`, the Ki in experiment [4] was determined as 5.1 µM. In addition, the IC50 in experiment [1] (read-out: IC50) was 12 µM. Further, in experiment [2], the inhibition was over 70%. In addition, the EC50 in experiment [3] was determined as 12.7 µM. Besides, the “growth inhibition (GI)” value in experiment [6] is “Active”.

In the case of `CC(=O)Nc1ccccc1C(F)(F)C(=O)NCc1ccccc1`, in experiment [4], the inhibition constant Ki was 32 µM. In addition, in experiment [1] (read-out: IC50), the concentration for half-maximal inhibition (IC50) is 37 µM. The inhibition in experiment [2] is over 70%. Besides, in experiment [5], the Kis came out at 6.5 µM. Moreover, the EC50 in experiment [3] is over 100 µM. In addition, the Ratio in experiment [7] was found to be 5.

Consider `CC(=O)Nc1ccc(C)cc1C(F)(F)C(=O)NNc1ccccn1`, for which, in experiment [1] (read-out: IC50), the IC50 was over 100 µM. Moreover, the concentration giving a half-maximal response (EC50) in experiment [3] was over 100 µM.

As to `CC(=O)Nc1ccc(C)cc1C(F)(F)C(=O)NNc1ccccc1`, in experiment [4], the Ki worked out at 1.3 µM. In experiment [1] (read-out: IC50), the IC50 came out at 12 µM. Besides, the inhibition in experiment [2] was over 70%. Also, the Kis in experiment [5] stood at 26 µM. Also, the EC50 in experiment [3] was over 100 µM.

The record behind these values is ChEMBL document CHEMBL4385644, “Phenylhydrazides as inhibitors of Leishmania amazonensis arginase and antileishmanial activity” (Bioorg Med Chem, 2019).
